Published values collected from several papers.
Lines come from different studies, so protocols differ.
Target: Mitogen-activated protein kinase kinase kinase 19 (MAP3K19, Homo sapiens, UniProt Q56UN5)
One construct used (Q56UN5 1-1328): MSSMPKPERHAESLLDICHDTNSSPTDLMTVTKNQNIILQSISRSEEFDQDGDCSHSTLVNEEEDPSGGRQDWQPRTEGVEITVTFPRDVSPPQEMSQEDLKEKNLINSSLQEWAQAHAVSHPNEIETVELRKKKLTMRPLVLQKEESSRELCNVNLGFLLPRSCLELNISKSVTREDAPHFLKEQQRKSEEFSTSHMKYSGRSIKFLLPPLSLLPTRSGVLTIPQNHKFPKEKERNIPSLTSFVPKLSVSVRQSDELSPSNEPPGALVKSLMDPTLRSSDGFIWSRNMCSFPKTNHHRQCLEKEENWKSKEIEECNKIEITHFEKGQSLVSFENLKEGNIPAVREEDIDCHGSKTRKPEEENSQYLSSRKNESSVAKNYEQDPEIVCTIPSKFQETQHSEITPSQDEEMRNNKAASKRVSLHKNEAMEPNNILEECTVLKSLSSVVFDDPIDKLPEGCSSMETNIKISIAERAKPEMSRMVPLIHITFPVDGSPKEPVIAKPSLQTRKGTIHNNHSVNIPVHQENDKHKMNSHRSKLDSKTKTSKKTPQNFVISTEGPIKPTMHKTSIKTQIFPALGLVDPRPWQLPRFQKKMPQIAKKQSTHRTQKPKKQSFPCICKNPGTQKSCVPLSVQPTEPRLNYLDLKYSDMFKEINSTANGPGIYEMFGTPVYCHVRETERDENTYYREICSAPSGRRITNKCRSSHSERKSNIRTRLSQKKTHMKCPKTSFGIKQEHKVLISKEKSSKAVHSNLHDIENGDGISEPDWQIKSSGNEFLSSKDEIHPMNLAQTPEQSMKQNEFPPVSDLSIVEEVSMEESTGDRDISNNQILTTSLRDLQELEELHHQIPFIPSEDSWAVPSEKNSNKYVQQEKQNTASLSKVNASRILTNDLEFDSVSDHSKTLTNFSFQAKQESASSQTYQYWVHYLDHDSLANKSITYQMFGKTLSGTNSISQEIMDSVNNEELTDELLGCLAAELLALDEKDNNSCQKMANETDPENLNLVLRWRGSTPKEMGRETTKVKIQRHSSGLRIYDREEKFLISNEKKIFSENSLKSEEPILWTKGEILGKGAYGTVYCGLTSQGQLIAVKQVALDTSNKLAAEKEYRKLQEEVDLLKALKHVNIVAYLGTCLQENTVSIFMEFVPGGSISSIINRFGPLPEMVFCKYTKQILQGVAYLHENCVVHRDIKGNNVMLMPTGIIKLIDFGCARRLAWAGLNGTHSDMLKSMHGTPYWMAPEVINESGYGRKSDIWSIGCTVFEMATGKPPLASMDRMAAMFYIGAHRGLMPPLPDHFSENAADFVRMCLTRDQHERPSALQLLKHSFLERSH

Structure (SMILES)	read-out	technique	concentration	remaining binding
N[C@H]1CCN(c2nccc(-c3cnn4ncccc34)n2)C1	binding		1 µM	79%
c1cncc(-c2cccc(Nc3nccc(NC4CCCCC4)n3)c2)c1	binding	competition with immobilised ligand	10 µM	18%
CC1CCCN1c1nccc(-c2cnn3ncccc23)n1 (stereo not drawn)	binding		1 µM	95%
COc1cnc(Nc2cccc(S(N)(=O)=O)c2)nc1N1CCN(c2ccccc2)C(=O)C1	binding	competition with immobilised ligand	1 µM	32%
Cc1cc(C)c(-n2ccn3nc(-c4cccnc4)cc23)cc1NC(=O)c1cc(C#N)cc(S(F)(F)(F)(F)F)c1	cell-free assay	competition with immobilised ligand	0.1 µM	99.5%
COc1ncc2cc3ccccc3nc2c1C#N	cell-free assay	competition with immobilised ligand	5 µM	81%
CCN1CCN(Cc2ccc(C(=O)Nc3ccc(C)c(Oc4ccc5c(c4)CC(=O)N5)c3)cc2C(F)(F)F)CC1	binding	competition with immobilised ligand	1 µM	100%
O=C(NCCCN1CCOCC1)c1ccc(Nc2nccc(-c3cc4ccccc4s3)n2)cc1	binding	competition with immobilised ligand	1 µM	0.1%
Cc1nc(C2CCN(C(=O)c3ccc(OC(F)(F)F)cc3N)CC2)c2ncc(N3CCN(C)CC3)cc2n1	cell-free assay	competition with immobilised ligand	1 µM	79%
O=C(c1ccc(Nc2ncc(Cl)c(-c3cc4ccccc4s3)n2)cc1)N1CCC(N2CCCC2)CC1	binding	competition with immobilised ligand	1 µM	0%
CN(c1nccc(-c2cnn3ncccc23)n1)C1CC1	binding		1 µM	99%
C[C@@H](c1ccc(-n2cnc3c(N)ncnc32)cc1)N1CCc2nn(C)c(Cc3ccccc3)c2C1=O	binding	competition with immobilised ligand	0.1 µM	47%
F[C@@H]1CCN(c2nccc(-c3cnn4ncccc34)n2)C1	binding		1 µM	89%
CC(=O)C1=C(C)N(c2cccc(C(F)(F)F)c2)C(=O)N[C@@H]1c1ccc(C#N)nc1	cell-free assay	competition with immobilised ligand	1 µM	93%
O=C(NCC1CCOCC1)c1n[nH]cc1NC(=O)c1c(F)cccc1F	binding	competition with immobilised ligand	1 µM	52%
Cc1cc(NC(=O)c2cccc(S(F)(F)(F)(F)F)c2)cc(-n2ccn3nc(-c4cccnc4)cc23)c1	cell-free assay	competition with immobilised ligand	1 µM	100%
Cc1cnc(Nc2ccc(C(=O)N3CCC(N4CCCC4)CC3)cc2)nc1-c1cc2ccccc2s1	binding	competition with immobilised ligand	1 µM	0%
CN(C)c1ncc(F)c(-c2cnn3ncccc23)n1	binding		1 µM	69%
CC(=O)N1CCC(c2ccc(C(=O)NC3=NCCN3)cc2C(F)(F)F)CC1	cell-free assay	competition with immobilised ligand	1 µM	100%
CN(C)c1nccc(-c2cnn3ncccc23)n1	binding		1 µM	50%
COc1ccc2c(c1)O[C@@H](c1ccc(OC)c(OC)c1)C[C@H]2NC(=O)C1(c2ccc3c(c2)OC(F)(F)O3)CC1	cell-free assay	competition with immobilised ligand	1 µM	83%
